Where “and” joins values, the source holds several entries; their conditions need not be identical. Equal values may be shown once. Calls of active or inactive are those of the source.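 The calls were made as follows: active = fitted curve crosses 40% activation at or below the top valid dose tested for that sample; inconclusive = flat fit between 30 and 70% activation, or poor fit; inactive = the rest, including activity in the opposite direction.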
system: not listed separately; test: GFP-HIF1alpha nuclear accumulation inducers, dose response, orthogonal assay for HIF pathway activator project, imaging, U2OS, high content, dry powder, set 3 (AID 493239); conditions: U2OS GFP-HIF1alpha nuclear intensity imaging; at 38 µM (top of the series)
How it was run: (§1)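 System: U2OS cells carrying GFP-HIF1alpha; Amount: 2,000 cells/well; Buffer or medium: phenol red-free DMEM with 10% fetal bovine serum; Compound: Eight-point threefold compound dilution series; Schedule: cells plated one day before dosing, compound exposure 24 h at 37 °C; Signal: fluorescence imaging at 10X of formaldehyde-fixed, DAPI-counterstained cells; Benchmarks: Desferrioxamine positive control; Replication: duplicates.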

| Structure (SMILES) | activation |
| --- | --- |
| O=C(c1cc(-c2ccccc2)on1)N1CCc2cccnc21 | 0.25% (inactive) |
| O=C(NCc1ccccc1)c1cc(-c2ccccc2)on1 | -3.06% (inactive) |
| O=C(c1cc(-c2ccccc2)on1)N1CCN(c2ccncc2)CC1 | 14% (inactive) |
| O=C(Nc1cnc2ccccc2c1)c1cc(-c2ccccc2)on1 | 8.34% (inactive) |
| O=C(c1cc(-c2ccccc2)on1)N1CCC(N2CCOCC2)CC1 | -3.94% (inactive) |
| Oc1ccc(CN2CCC(Cc3ccccc3)CC2)c2cccnc12 | 592% (inactive) |
| O=C(Nc1nnc(-c2ccccc2)s1)c1cc(-c2ccccc2)on1 | -0.414% (inactive) |
| O=C(c1cc(-c2ccccc2)on1)N1CCC(CO)CC1 | 8.11% (inactive) |
| CN1CCN(C(=O)c2cc(-c3ccccc3)on2)CC1 | -3.79% (inactive) |
| O=C(Nc1ncc(-c2ccccc2)o1)c1cc(-c2ccccc2)on1 | 4.26% (inactive) |
| Cc1cccc(NC(=O)c2cc(-c3ccccc3)on2)n1 | 7.71% (inactive) |
| COc1ccccc1N1CCN(Cc2ccc(O)c3ncccc23)CC1 | 219% (inactive) |
| Cc1cccc(CNC(=O)c2cc(-c3ccccc3)on2)c1 | 12.7% (inactive) |
| O=C(c1cc(-c2ccccc2)on1)N1CCC(N2CCCC2)CC1 | 5.78% (inactive) |
| O=C(NC1Cc2ccccc2C1)c1cc(-c2ccccc2)on1 | 7.61% (inactive) |
| Cc1ccccc1CNC(=O)c1cc(-c2ccccc2)on1 | 6.92% (inactive) |
| O=C(NCCN1CCOCC1)c1cc(-c2ccccc2)on1 | 248% (inactive) |
| O=C(Nc1ccc2ccccc2n1)c1cc(-c2ccccc2)on1 | 0.342% (inactive) |
| Cc1ccc(CNC(=O)c2cc(-c3ccccc3)on2)cc1 | 0.663% (inactive) |
| Cn1c(NC(=O)c2cc(-c3ccccc3)on2)nc2ccccc21 | -0.603% (inactive) |
| O=C(Nc1nc(-c2ccccc2)cs1)c1cc(-c2ccccc2)on1 | 0.096% (inactive) |

system: U2OS GFP-HIF1alpha nuclear intensity imaging; test: as above; conditions: not given
How it was run: as §1

| Structure (SMILES) | AC40 |
| --- | --- |
| Cn1c(-c2ccccc2)cnc1NC(=O)c1cc(-c2ccccc2)on1 | > 38 µM (inactive) |
| Oc1ccc(CNC2Cc3ccccc3C2)c2cccnc12 | 4.22 µM |
| c1ccc(-c2nnc(-c3ccccn3)nc2N2CCC(c3ccccc3)C2)cc1 (configuration not stated) | 0.353 µM |
| O=C(Nc1nc2ccccc2s1)c1cc(-c2ccccc2)on1 | 20.1 µM |
| c1ccc(-c2nnc(-c3ccccn3)nc2NCC2CC2)cc1 | 3.09 µM |
| CC(C)(C)OC(=O)N1CCN(Cc2ccc(O)c3ncccc23)CC1 | > 38 µM (inactive) |
| Clc1cccc(CNc2nc(-c3ccccn3)nnc2-c2ccccc2)c1 | 0.651 µM |
| N#CC1(c2ccccc2)CCN(Cc2ccc(O)c3ncccc23)CC1 | > 38 µM (inactive) |
| Cc1ccc(Nc2nc(-c3ccccn3)nnc2-c2ccccc2)cn1 | 9.48 µM |
| C[C@@H](Nc1nc(-c2ccccn2)nnc1-c1ccccc1)C1CCCCC1 | 0.515 µM |
| c1ccc(-c2cnc(Nc3nc(-c4ccccn4)nnc3-c3ccccc3)s2)cc1 | 9.91 µM |
| c1ccc(-c2nnc(-c3ccccn3)nc2N2CCC(C3CCCCC3)C2)cc1 (configuration not stated) | 0.24 µM |
| Cc1ccc(CNc2nc(-c3ccccn3)nnc2-c2ccccc2)cc1C | 0.779 µM |
| CN1CCN(c2nc(-c3ccccn3)nnc2-c2ccccc2)CC1 | 8.8 µM |
| O=C(Nc1cn2ccccc2n1)c1cc(-c2ccccc2)on1 | 3.04 µM |
| c1ccc(-c2csc(Nc3nc(-c4ccccn4)nnc3-c3ccccc3)n2)cc1 | 0.88 µM |
| c1ccc(-c2nnc(-c3ccccn3)nc2N2CCC(N3CCOCC3)CC2)cc1 | 3.85 µM |
| COc1ccc(CNc2nc(-c3ccccn3)nnc2-c2ccccc2)cc1 | 1.15 µM |
| c1ccc(-c2nnc(-c3ccccn3)nc2Nc2nc3ccccc3s2)cc1 | 1.26 µM |
| c1ccc(-c2ccc(CNc3nc(-c4ccccn4)nnc3-c3ccccc3)cc2)cc1 | 0.487 µM |
| O=C(NCCCN1CCOCC1)c1cc(-c2ccccc2)on1 | 14.8 µM |
| Cc1ccc(NC(=O)c2cc(-c3ccccc3)on2)cn1 | > 38 µM (inactive) |

| Structure (SMILES) | AC40 |
| --- | --- |
| OCC1CCN(c2nc(-c3ccccn3)nnc2-c2ccccc2)CC1 | 13.6 µM |
| c1ccc(-c2nnc(-c3ccccn3)nc2NCc2cccnc2)cc1 | 3.21 µM |
| Cn1c(-c2ccccc2)cnc1Nc1nc(-c2ccccn2)nnc1-c1ccccc1 | 8.34 µM |
| c1ccc(-c2nnc(-c3ccccn3)nc2N2CCN(c3ccncc3)CC2)cc1 | 5.44 µM |
| c1ccc(-c2nnc(Nc3nc(-c4ccccn4)nnc3-c3ccccc3)s2)cc1 | 7.75 µM |
| c1ccc(CNc2nc(-c3ccccn3)nnc2-c2ccccc2)cc1 | 2.07 µM |
| CC(C)(C)CCNC(=O)c1cc(-c2ccccc2)on1 | 18 µM |
| C[C@H](Nc1nc(-c2ccccn2)nnc1-c1ccccc1)C1CCCCC1 | 0.866 µM |
| Cc1cccc(Nc2nc(-c3ccccn3)nnc2-c2ccccc2)n1 | 2.98 µM |
| Cc1ccc(CNc2nc(-c3ccccn3)nnc2-c2ccccc2)cc1 | 1.24 µM |
| O=C(NCCCO)c1cc(-c2ccccc2)on1 | 5.32 µM |
| OCCCNc1nc(-c2ccccn2)nnc1-c1ccccc1 | 12.1 µM |
| c1ccc(-c2nnc(-c3ccccn3)nc2NCCN2CCOCC2)cc1 | 7.2 µM |
| Oc1ccc(CNC2CCc3ccccc32)c2cccnc12 (configuration not stated) | 10.3 µM |
| C=CCNc1nc(-c2ccccn2)nnc1-c1ccccc1 | 5.24 µM |
| Oc1ccc(CN2CCC3CCCCC3C2)c2cccnc12 (configuration not stated) | 5.44 µM |
| OCC1CCN(Cc2ccc(O)c3ncccc23)CC1 | 4.02 µM |
| CC(Nc1nc(-c2ccccn2)nnc1-c1ccccc1)c1ccccc1 (configuration not stated) | 1.48 µM |
| O=C(NCCCCO)c1cc(-c2ccccc2)on1 | 2.08 µM |
| O=C(NCCN1CCCCC1)c1cc(-c2ccccc2)on1 | > 38 µM (inactive) |
| c1ccc(-c2nnc(-c3ccccn3)nc2NCCCN2CCOCC2)cc1 | 5.94 µM |
| CC1CN(Cc2ccc(O)c3ncccc23)CC(C)O1 (configuration not stated) | 18.6 µM |

| Structure (SMILES) | AC40 |
| --- | --- |
| c1ccc(-c2cccc(CNc3nc(-c4ccccn4)nnc3-c3ccccc3)c2)cc1 | 0.407 µM |
| O=C(NCC1CC1)c1cc(-c2ccccc2)on1 | 7.97 µM |
| CN(C)CCNC(=O)c1cc(-c2ccccc2)on1 | > 38 µM (inactive) |
| CN(C)c1nc(-c2ccccn2)nnc1-c1ccccc1 | 11.6 µM |
| CC(C)(C)CCNc1nc(-c2ccccn2)nnc1-c1ccccc1 | 0.77 µM and 0.585 µM |
| Cc1ccccc1CNc1nc(-c2ccccn2)nnc1-c1ccccc1 | 1.14 µM |
| O=C(NCCCn1ccnc1)c1cc(-c2ccccc2)on1 | 5.74 µM |
| c1ccc(-c2nnc(-c3ccccn3)nc2NCC2CCCCC2)cc1 | 1.13 µM |
| Oc1ccc(CN2CCc3ccccc3C2)c2cccnc12 | 3.58 µM and 20.4 µM |
| c1ccc(-c2nnc(-c3ccccn3)nc2NCC2CCOCC2)cc1 | 6.43 µM |
| c1ccc(CCNc2nc(-c3ccccn3)nnc2-c2ccccc2)cc1 | 5.72 µM |
| c1ccc(-c2nnc(-c3ccccn3)nc2NCCc2ccccn2)cc1 | 4.57 µM |
| CCCCNC(=O)c1cc(-c2ccccc2)on1 | 5.94 µM |
| O=C(NC1CCc2ccccc2C1)c1cc(-c2ccccc2)on1 (configuration not stated) | > 38 µM (inactive) |
| C[C@@H](Nc1nc(-c2ccccn2)nnc1-c1ccccc1)c1ccccc1 | 1.87 µM |
| Cc1cccc(CNc2nc(-c3ccccn3)nnc2-c2ccccc2)c1 | 1.83 µM |
| c1ccc(-c2nnc(-c3ccccn3)nc2NCc2ccccn2)cc1 | 6.35 µM |
| O=C(NCC1CCCCC1)c1cc(-c2ccccc2)on1 | > 38 µM (inactive) |
| COc1cccc(CNc2nc(-c3ccccn3)nnc2-c2ccccc2)c1 | 1.08 µM |
| CC(C)(C)c1ccc(CNc2nc(-c3ccccn3)nnc2-c2ccccc2)cc1 | 0.169 µM |
| c1ccc(-c2nnc(-c3ccccn3)nc2Nc2cnc3ccccc3n2)cc1 | 3.16 µM |
| O=C(Nc1ncc2ccccc2n1)c1cc(-c2ccccc2)on1 | 32.3 µM |
